Shown are actives, neighbours in structure and some others; about 8.8% of the full set was active somewhere.
SF1 activator – activates the human nuclear receptor SF-1. Q13285. CHO-K1 Gal4-SF-1 LBD luciferase reporter; % increase over DMSO SF-1-specific signal. activation, % at 10 µM. 65,000 compounds, 1.9% hits. AID 522;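 active = activation above the mean activation of all tested compounds plus 3 SD, cut at about 50% in these data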
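Test system: CHO-K1 cells with Gal4–hSF-1 LBD chimera plus Gal4-driven luciferase; Input: 4,000 cells/well; Compound: 10 µM only; Times: 20 h compound treatment, 37 °C; Measured by: steady-glow luciferase luminescence, read after 15 min reagent incubation; Measure: percent activation versus DMSO; Control set: DMSO and mock-transfected background; Replicates: one test per compound.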
S1P3 agonist – agonists of human S1P3 receptor; Q99500; S1P3 NFAT-BLA reporter cells, agonism, FRET ratio; relative to 1 µM S1P, basal subtracted; 60,000 compounds, 0.1% hits; activation, % at 4.5 µM;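 active = activation above the screen-wide mean plus 3 SD, cut at about 4.5% in these data, passing the limit was not always enough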
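Benchmarks: high control 1 µM S1P / System: stable CHO line with human S1P3, Gα16, NFAT-BLA reporter / Dosing: single compound concentration, 4.5 µM final / Timing: 4 h compound at 37 °C, 2 h substrate at RT / Measured by: FRET β-lactamase substrate fluorescence, excitation 405 nm, 460/535 nm emission ratio, background-subtracted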
M1 ag – activates the M1 muscarinic receptor; CHO-M1 cells, Fluo-4 calcium fluorescence, agonist mode; hits give high values; B-score at 10 µM; 64,000 compounds, 3% hits; AID 626;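 active = fluorescence rise, raw or as B-score row- and column-corrected plate score, outside the 99.7% band of its plate's samples, either direction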
M1 antagonist – blocks the rat M1 muscarinic receptor response to acetylcholine; P08482; CHO-M1 cells, Fluo-4 calcium, ACh EC80 antagonist mode; hits give low values; B-score at 10 µM; 64,000 compounds, 3.4% hits;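 active = calcium fluorescence response, raw or row-and-column corrected B-score, differing from the plate sample mean either way at a set confidence level, mostly lower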
Target sequence (P08482 whole entry, looked up): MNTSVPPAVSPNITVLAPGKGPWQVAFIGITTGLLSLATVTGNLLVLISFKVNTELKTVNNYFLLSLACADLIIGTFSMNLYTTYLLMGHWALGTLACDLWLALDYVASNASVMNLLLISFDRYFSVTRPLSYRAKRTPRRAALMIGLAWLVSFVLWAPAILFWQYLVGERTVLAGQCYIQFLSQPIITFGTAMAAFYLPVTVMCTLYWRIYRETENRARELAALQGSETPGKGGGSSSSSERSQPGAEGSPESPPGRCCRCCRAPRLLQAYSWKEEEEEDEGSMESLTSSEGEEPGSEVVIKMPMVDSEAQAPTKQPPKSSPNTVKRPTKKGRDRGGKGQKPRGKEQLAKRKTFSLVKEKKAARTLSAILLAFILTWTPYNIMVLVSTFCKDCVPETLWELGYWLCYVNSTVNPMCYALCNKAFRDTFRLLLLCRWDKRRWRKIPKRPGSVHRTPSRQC
S1P1 ag pot – activates or potentiates agonism at human S1P1 receptor. S1P1 CRE-bla cells, forskolin, beta-lactamase FRET, potentiator mode; S1P1 agonist co-added at EC20, 2 nM; 100% = saturating reference agonist, 0% = basal. 56,000 compounds, 0.57% hits. activation, % at 9.5 µM. P21453;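 active = activation above a cutoff set at the mean activation of all tested compounds plus 3 SD, cut at about 54% in these data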;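 also: forskolin at 4 µM as EC80 and the EC20 agonist is SEW2871; 100% = SEW2871 at its EC100 plus forskolin at EC80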
RORA act – activators of human nuclear receptor RORA | P35398 | CHO-K1 Gal4-RORA LBD luciferase reporter, luminescence; percent increase over mock-subtracted basal signal | activation, % at 10 µM | 65,000 compounds, 1.5% hits | AID 560;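 active = activation above the mean of all tested compounds plus 3 SD, cut at about 49% in these data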;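 also: 0% = DMSO-treated RORA cells and 100% = added signal equal to DMSO minus mock-transfected cells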
M1 ag confirm – confirmation of rat M1 muscarinic receptor agonists; shares compounds with M1 ag; CHO-M1 cells, Fluo-4 calcium fluorescence, agonist mode; actives lie on both sides; fluorescence change (max-min) at 10 µM; 1,700 compounds, 19% hits;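 active = fluorescence change differs from the solvent-only DMSO control mean at a set confidence level in both duplicate runs; inconclusive = differs from solvent-only control mean in just one of two runs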;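 also: an EC20 dose of acetylcholine follows compound addition during the same imaging run; raw fluorescence intensity difference in instrument units with no normalization to controls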
M4 agonist ctr – rat M4 muscarinic agonism, M1 counter-screen | fluorescence change (max-min) at 10 µM | AID 1741 | CHO M4/Gqi5 cells, Fluo-4 calcium fluorescence, agonist mode; actives lie on both sides | 1,700 compounds, 9% hits | shares compounds with M1 ag;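 active = fluorescence change differing from the plate's solvent-only control wells at 99.7% confidence in both duplicates, whether higher or lower; inconclusive = differs from solvent controls in only one of two duplicates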
* hit, by the source's call; ? = inconclusive; / = no result given.

SMILES	SF1 activator	S1P3 agonist	M1 ag	M1 antagonist	S1P1 ag pot	RORA act	M1 ag confirm	M4 agonist ctr
COc1ccc(C2C=C(c3cccs3)Nc3nc(CCCO)nn32)cc1 (stereo not given)	-15.6	-0.4	288*	-17.8*	27.0	-2.1	2868*	2408*
CCN1CCCC1CN=Cc1c(O)n(-c2ccccc2)c(=O)c2ccccc12 (stereo not given)	-4.2	-0.5	5.72*	0.187	-6.5	-15.4	5.29	-72.4
COCCOC(=O)C1=C(C)NC(=O)NC1c1ccc(OC(=O)c2ccco2)c(OC)c1 (stereo not given)	-5.0	-0.6	6.75*	-0.0858	-10.9	18.8	-8.42	-18.2
C=CCn1c(COc2ccccc2)nnc1SCC(=O)C(C)(C)C	12.6	-0.9	0.0674	0.405	-19.3	14.4	/	/
COC(=O)c1c(NC(=O)c2cccs2)sc2c1CCC(C)C2 (stereo not given)	-11.2	-1.4	-0.351	-0.113	2.7	-9.6	/	/
Cn1c(C(=O)NC2CCCCCC2)cc2c(=O)n(C)c3ccccc3c21	8.5	-0.2	3.76*	-0.952	-16.5	20.0	?	?
CC(=O)c1ccc(NC(=O)N2CCN(c3cccc(Cl)c3)CC2)cc1	12.3	-1.6	5.15*	-2.8*	64.7*	-35.6	?	-27.8
O=C(NCc1ccco1)c1cc(-c2ccccc2)on1	32.5	-0.7	0.522	0.0842	-33.0	38.1	/	/
CC(=O)NC1Sc2ccccc2N=C1c1ccccc1 (stereo not given)	59.2*	-1.0	0.744	0.691	2.4	41.9	/	/
CCOc1cc(-c2c(C#N)c(N)nc3c2CCCC3)ccc1O	1.6	0.2	-0.215	-0.0182	-29.9	12.8	/	/
COc1ccc(Nc2ncnc3c2cnn3-c2ccccc2)cc1OC	14.1	-0.4	-1.16	0.674	-42.7	-5.9	/	/
Cc1oc2nc(SCCCC(=O)NCCCO)nc(N)c2c1C	-5.0	-4.2	4.64*	0.729	-7.1	-9.6	?	?
CCNc1nc(Oc2ccccc2)nc(OC(C)C(=O)OCC)n1 (stereo not given)	-5.2	-2.8	0.1	-0.496	-12.2	-12.7	/	/
CCOC(=O)N1CCN(C(=O)c2ccc3c(=O)n(Cc4ccccc4)c(=S)[nH]c3c2)CC1	13.8	-0.5	4.59*	-0.782	2.8	-4.5	?	?
COc1cc(SC)ccc1C(=O)Nc1ccc(S(=O)(=O)N2CCCC2)cc1	8.5	-0.5	0.0568	0.719	-3.5	-5.5	/	/
Oc1ccc2cccnc2c1	1.8	-0.4	14.8*	-0.00701	7.0	0.1	112*	45.8
CCSc1nnc(NC(=O)c2ccccn2)s1	-55.4	-0.2	11.2*	-0.105	15.4	-15.0	?	-59.5
COc1ccc(C(=O)Nc2ccc(Cl)cn2)cc1Cl	45.4	-0.8	0.515	-0.441	-12.3	48.0	/	/
CC1CN(S(=O)(=O)c2ccc(NC(=O)c3ccco3)cc2)CC(C)O1 (stereo not given)	-16.1	/	12*	-0.00709	/	-21.2	-12.2	-31.5
c1ccc(CSc2nnnn2-c2ccc3c(c2)OCCO3)nc1	24.4	-1.1	6.7*	0.216	-7.3	-2.7	-9.73	-24
COc1cc2ccccc2cc1C(=O)Nc1ccc(N2CCN(C)CC2)cc1	36.2	-0.8	5.87*	-8.01*	0.4	59.1*	-24.1*	-47.4
CC1CN(S(=O)(=O)c2ccc(NC(=O)CCN3C(=O)c4ccccc4C3=O)cc2)CC(C)O1 (stereo not given)	11.4	-0.9	0.0241	0.711	-12.3	-4.2	/	/
O=C(c1cccc(S(=O)(=O)N2CCCC2)c1)c1nnc(-c2ccncc2)o1	-6.1	0.1	-1.79	-1.4	-7.7	-16.7	/	/
COc1ccccc1OCc1nc(Cc2ccc(Cl)cc2)no1	2.2	-0.3	0.865	-0.898	/	5.6	/	/

Screens (PubChem)
